Experimental data taken from paper PMC3240686 (Journal of medicinal chemistry, 2011).

Legend:
[1] = test system: carrageenan-induced thermal hyperalgesia; assay: Carrageenan-induced thermal hyperalgesia; assay type: in vivo; settings: rats; for block of development of carrageenan-induced hyperalgesia, i.p.: i.p. injection 10 mg/kg; for block of development of carrageenan-induced hyperalgesia, i.p. / block of carrageenan-induced hyperalgesia, oral: 30 min before carrageenan, n=3; for antihyperalgesic effect and its duration: oral 100 mg/kg, n=2, time post-carrageenan; for activity at inhibiting hyperalgesia: carrageenan model
Summary of the method: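 Under light CO2 (80%)/O2 (20%) anaesthesia, rats received subplantar 1% carrageenan in saline (vehicle: saline) into the right hindpaw. For prophylactic dosing, drug or vehicle was given by gavage or i.p. 30 min before carrageenan. Heat hyperalgesia was measured by the Hargreaves plantar test, with an infrared stimulus from below and a 20 s cut-off. The read-out was change in paw-withdrawal latency (s).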

[2] = Observed acute toxicity in the carrageenan hyperalgesia studies; assay type: in vivo, rats
[3] = Relative lipophilicity by reversed phase HPLC retention factors; assay type: physicochemical; settings: relative to parent compound 7, isocratic conditions
[4] = Cyclic voltammetry in CH2Cl2; assay type: physicochemical
[5] = test system: mechano-allodynia after CCI of the sciatic nerve; assay: Chronic constriction injury; assay type: in vivo; settings: mice
[6] = octanol-water, slow stir method
[7] = dose 300 mg/kg, 2 h time point, n=6

Compound: CC[n+]1ccccc1-c1c2nc(c(-c3cccc[n+]3CC)c3ccc([n-]3)c(-c3cccc[n+]3CC)c3nc(c(-c4cccc[n+]4CC)c4ccc1[n-]4)C=C3)C=C2.[Mn+3] [Mn(III)-TE-2-PyP^5+, Mn(III) meso-tetrakis[(N-ethyl)pyridinium-2-yl]porphyrin (5+), reference compound]
- block of development of carrageenan-induced hyperalgesia, i.p. [1]: blocked the development of carrageenan-induced hyperalgesia
- block of carrageenan-induced hyperalgesia, oral ([1]; oral gavage 100 mg/kg): only 7 is able to block hyperalgesia when given orally
- mortality ([2]; i.p., 3 fold higher dose than the one required to block hyperalgesia): 100%

Compound: CC(=O)Nc1ccc(O)cc1 [acetaminophen, reference compound]
- % inhibition of hyperalgesia [1, 7]: 20±4%

Compound: CC(=O)Oc1ccccc1C(=O)O [aspirin, reference compound]
- % inhibition of hyperalgesia [1, 7]: 50±6%

Compound: CC(C)Cc1ccc(C(C)C(=O)O)cc1 (centres unmarked) [ibuprofen, reference compound]
- % inhibition of hyperalgesia [1, 7]: 99±5%

Compound: Mn(III)-5,15-bis(4-acetoxymethyl)phenyl-TCHP [Compound 16a]
- antihyperalgesic effect and its duration [1]: strong antihyperalgesic effect out to 2 hours post-carrageenan but the effect was lost at 3 hours
- relative lipophilicity by RPHPLC retention factor [3]: progressively more lipophilic

Compound: Mn(III)-5,15-bis(4-hydroxymethyl)phenyl-TCHP [Compound 15]
- antihyperalgesic effect and its duration [1]: excellent potency out to the 5 hour time point
- relative lipophilicity by RPHPLC retention factor [3]: substantially less lipophilic than parent compound 7

Compound: Mn(III)-5,15-bis(4-isobutyryloxymethyl)phenyl-TCHP [Compound 16c]
- antihyperalgesic effect and its duration [1]: potent anti-hyperalgesic action out to the 5 hour time point
- relative lipophilicity by RPHPLC retention factor [3]: progressively more lipophilic

Compound: Mn(III)-5,15-bis(4-propionyloxymethyl)phenyl-TCHP [Compound 16b]
- antihyperalgesic effect and its duration [1]: strong antihyperalgesic effect out to 3 hours with a decline in this effect occurring in the 4–5 hour time period
- relative lipophilicity by RPHPLC retention factor [3]: progressively more lipophilic

Compound: Mn(III)-5,15-di-phenyl-TCHP Chloride [Compound 10]
- activity at inhibiting hyperalgesia [1]: active at inhibiting hyperalgesia
- reversible (presumably porphyrin-based) oxidation potential ([4]; cyclic voltammetry in CH2Cl2): 0.89 V. vs. ferrocene
- Mn(II/III) couple ([4]; cyclic voltammetry in CH2Cl2, chemically reversible): −0.79 V vs. ferrocene

Compound: Mn(III)-5, 10, 15, 25-tetrakis-phenyl-TCHP Chloride [Compound 12]
- activity at inhibiting hyperalgesia [1]: active at inhibiting hyperalgesia

Compound: Mn(III)-TCHP Chloride [Compound 7]
- effect on withdrawal responses of contralateral paws ([5]; oral 10–100 mg/kg): no effect
- reversal of neuropathic pain (mechano-allodynia) ([5]; oral 10–100 mg/kg at time of peak mechano-allodynia, n=4): rapid, dose-dependent and near-to-maximal reversal of neuropathic pain within 1h post-dosing
- 95% CI of ED50 ([5]; oral, at time of peak reversal, n=4): 15.64 to 51.67 mg/kg/day
- ED50, reversal of mechano-allodynia ([5]; oral, day 7 after CCI, at time of peak reversal, n=4): 28 mg/kg
- reversal of established hyperalgesia: pain at 1 h after dosing ([1]; 100 mg/kg oral gavage at 3 h post carrageenan, 4 hour time point): pain was substantially reduced
- block of development of carrageenan-induced hyperalgesia, i.p. [1]: blocked the development of carrageenan-induced hyperalgesia
- block of carrageenan-induced hyperalgesia, oral ([1]; oral gavage 100 mg/kg): able to block hyperalgesia when given orally
- % inhibition of hyperalgesia ([1]; oral gavage 100 mg/kg, for 2 h): ~100%
- inhibitory effect at late time ([1]; oral gavage 100 mg/kg, out to 5 h): substantial inhibitory effect maintained out to 5 h
- LogP [6]: 3.77
- acute toxicity ([2]; doses at least 6–8 fold higher than the one needed to block hyperalgesia): no observable acute toxicities
